Key:
[1] = system: Human immunodeficiency virus 1; test: Antiviral activity against HIV-1 NL4-3 infected in human MT4 cells assessed as reduction in p24 gag protein incubated for 4 days by ELISA; format: functional, organism-based; conditions: Human immunodeficiency virus 1, NL4-3, MT4, 96 h
In short: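 MT-4 cells infected with HIV-1 NL4-3 at MOI 0.01, serial compound concentrations, in 96-well format. Supernatant p24 antigen measured by capture ELISA on day 4 post-infection. IC50 is the concentration that inhibits NL4-3 replication by 50%. Bevirimat run in parallel as the reference.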

MT4 = test: Cytotoxicity against human MT4 cells assessed as reduction in cell viability incubated for 2 days by CytoTox-Glo cytotoxicity assay; format: cell-based; conditions: mt4, 48 h, time 2 day
In short: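 Mock-infected MT-4 cells cultured 2 days with a range of compound concentrations. Viability measured by CytoTox-Glo, following the kit protocol, as percent viable cells. CC50 is the concentration giving a 50% reduction in cell viability.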

[2] = system: Human immunodeficiency virus 1; test: Potency index, ratio of IC50 for bevirimat to IC50 for test compound for antiviral activity against HIV-1 NL4-3 infected in human MT4 cells assessed as reduction in p24 gag protein incubated for 4 days by ELISA; format: functional; conditions: time 4 day
In short: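 MT-4 cells infected with HIV-1 NL4-3 at MOI 0.01 and cultured with the test compounds. Bevirimat was run in parallel as the reference control. Supernatant p24 was measured on day 4 post-infection by antigen-capture ELISA. IC50 is the concentration that inhibits NL4-3 replication by 50%. The index is the bevirimat IC50 divided by the test-compound IC50.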

SMILES	IC50 ([1]; read-out: IC50) [nM]	IC50 ([1]; read-out: pIC50 (converted)) [nM]	CC50 (MT4) [nM]	Ratio IC50 [2]
C=C(C)[C@@H]1CC[C@]2(C(=O)N3CCN(C(=O)/C=C/c4ccc(O)c(OC)c4)CC3)CC[C@]3(C)[C@H](CC[C@@H]4[C@@]5(C)CC[C@H](OC(=O)CC(C)(C)C(=O)O)C(C)(C)[C@@H]5CC[C@]43C)[C@@H]12	18	18.2	> 2000	2
C=C(C)[C@@H]1CC[C@]2(C(=O)N3CCN(C(=O)/C=C/c4ccc(OCOC)c(OC)c4)CC3)CC[C@]3(C)[C@H](CC[C@@H]4[C@@]5(C)CC[C@H](OC(=O)CC(C)(C)C(=O)O)C(C)(C)[C@@H]5CC[C@]43C)[C@@H]12	25	25.1	> 2000	2

Source: ChEMBL document CHEMBL4732243, “Design, synthesis, and structure activity relationship analysis of new betulinic acid derivatives as potent HIV inhibitors” (Eur J Med Chem, 2021)
